Published values of several laboratories.
Compare with care: the assays were run in different laboratories.
Target: Cyclin-dependent kinase-like 1 (CDKL1, Homo sapiens, UniProt Q00532)

COc1ncc2cc3ccccc3nc2c1C#N
remaining binding (binding; competition with immobilised ligand; 5 µM): 100%

CNC(=O)[C@@H]1CC[C@@H](n2c(-c3ccc4cnccc4c3)nc3ccc(C(=O)NCc4cccc(C(N)=O)c4)cc32)C1
remaining binding (binding; competition with immobilised ligand; 1 µM): 90%

C[C@H](c1ccnc(Nc2nc3ccc(-c4cc(N(C)C)ncn4)cc3[nH]2)c1)N1CCN(C(=O)CC(F)(F)F)CC1
remaining binding (binding; competition with immobilised ligand; 0.1 µM): 100%

Cc1cnn2ncc(-c3ccnc(N(C)C)n3)c2c1
remaining binding (binding; 1 µM): 73%

C=CC(=O)N1CCC(C(=O)NCC(=O)N2CCN(c3nc(-c4cnc(N)nc4C(F)F)nc(N4CCOCC4)n3)CC2)CC1
remaining binding (binding; competition with immobilised ligand; 1 µM): 90%

Cc1nc(N2CC[C@@H](O)C2)ncc1-c1cc(C(F)(F)F)cc2[nH]ncc12
remaining binding (binding; competition with immobilised ligand; 1 µM): 77%

O=C(NCCCN1CCOCC1)c1ccc(Nc2ncc(Cl)c(-c3ccc(Cl)s3)n2)cc1
remaining binding (binding; competition with immobilised ligand; 1 µM): 36%

CN(C)c1nccc(-c2cnc3ncccn23)n1
remaining binding (binding; 1 µM): 100%

O=C(NCCCN1CCOCC1)c1ccc(Nc2nccc(-c3cc4ccccc4s3)n2)cc1
remaining binding (binding; competition with immobilised ligand; 1 µM): 54%

CNC(=O)Nc1ccc2c(c1)CC[C@@]21OC(=O)N(CC(=O)N(Cc2ccc(F)cc2)[C@@H](C)C(F)(F)F)C1=O
remaining binding (binding; competition with immobilised ligand; 1 µM): 86%

O=C(c1ccc(Nc2ncc(Cl)c(-c3ccc(Cl)s3)n2)cc1)N1CCC(N2CCCC2)CC1
remaining binding (binding; competition with immobilised ligand; 1 µM): 32%

CN(C)c1nccc(-c2cnn3ncccc23)n1
remaining binding (binding; 1 µM): 89%

CCN1CCN(Cc2ccc(C(=O)Nc3ccc(C)c(Oc4ccc5c(c4)CC(=O)N5)c3)cc2C(F)(F)F)CC1
remaining binding (binding; competition with immobilised ligand; 1 µM): 100%

N#Cc1ccc(Nc2ccc3[nH]c(=O)[nH]c3c2)c(Cl)c1
remaining binding (binding; competition with immobilised ligand; 1 µM): 84%

c1cncc(-c2cccc(Nc3nccc(NC4CCCCC4)n3)c2)c1
remaining binding (binding; competition with immobilised ligand; 10 µM): 70%

FC(F)(F)Oc1cccc(-c2cnc3ccc(-c4ccncc4)nn23)c1
remaining binding (cell-free assay; competition with immobilised ligand; 5 µM): 68%

Cc1nccc(COC(=O)N2C[C@@H]3[C@@H](CNC(=O)c4ccc5[nH]nnc5c4)[C@@H]3C2)n1
remaining binding (cell-free assay; competition with immobilised ligand; 1 µM): 81%

F[C@@H]1CCN(c2nccc(-c3cnn4ncccc34)n2)C1
remaining binding (binding; 1 µM): 89%

O=C(Nc1c[nH]nc1C(=O)NC1CCNCC1)c1cc(F)cc(F)c1
remaining binding (binding; competition with immobilised ligand; 1 µM): 95%

C[C@@H]1CCN(c2nccc(-c3cnn4ncccc34)n2)C1
remaining binding (binding; 1 µM): 70%

c1ccc(N2CCN(Cc3nc4ccccc4[nH]3)CC2)nc1
remaining binding (binding; competition with immobilised ligand; 1 µM): 78%
